Results filed as inconclusive are left out.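 How the source made its calls, unless noted: active means RAM network inhibition above 8.4% in each of two replicates, 3 SD over the compound average; inconclusive means above 8.4% inhibition in only one replicate; inactive means 8.4% inhibition or less in each replicate.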
Key:
[1] = S. cerevisiae growth inhibition in permissive medium (OD615), pilot counter-assay for S. cerevisiae lifespan shortening project, permissive growth control (AID 705;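 active means growth inhibition above 25% in both replicates, a cutoff set 3 SD above the mean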); conditions: OD615, 24 h, at 10 µM, hits give high values
Method in brief: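 System: Engineered DeaD yeast | Buffer or medium: SC raffinose/galactose permissive medium | Doses: 10 µM single dose, 0.25% DMSO | Times: 24 h exposure, 30 °C | Measured by: OD615 turbidity read | Read-out: Yeast growth inhibition indicated by reduced 24 h OD615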

[2] = S. cerevisiae growth inhibition in restrictive medium, OD615, pilot screen, restrictive growth control, yeast lifespan reduction project (AID 706;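 active means growth inhibition above a set limit, 3 SD over mean compound inhibition, in both replicates, cut at about 43% in these data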;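 further: modified DeaD lifespan yeast strain shifted to restrictive glucose medium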); conditions: OD615, 48 h, at 10 µM, hits give high values
Method in brief: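 Assay system: engineered S. cerevisiae DeaD strain; Buffer or medium: CSMM-D glucose medium; Dosing: 10 µM compound, 0.25% DMSO; Times: cell pre-growth 4 h, compound exposure 48 h, 30 °C; Detection: absorbance (optical density) measured at 615 nm.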

[3] = doxorubicin toxicity protection in MRP-1 cells – H69AR cells, CellTiter-Glo, duplicate, MRP-1 activator project, pilot screen (AID 807;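 active means viability increase at or above a cutoff of the median across tested compounds plus 3 SD, cut at about 8.5% in these data, passing the limit was not always enough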;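 further: compound pretreatment 18-22 h then 72 h combined with doxorubicin; 0% = doxorubicin alone and 100% = vehicle without doxorubicin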); conditions: H69AR viability with doxorubicin, CellTiter-Glo luminescence; at 10 µM; hits give high values
[4] = viability of HCT116 without oncogenic beta-catenin – human colon tumor cells, pilot screen (AID 823;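 active means cell viability at or below a set limit in both duplicate runs, the limit being the all-compound median minus 4 SD, cut at about 23% in these data, passing the limit was not always enough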;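 further: 0% = wells killed by 20 µM Hyamine and 100% = untreated DMSO cell wells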); conditions: HCT116 beta-catenin knockout viability, CellTiter-Glo, 60 h; at 10 µM; hits give low values
[5] = viability of PTEN-null HCT116 cells – cell-based, HCT116 clonal line, CellTiter-Glo, pilot screen (AID 824;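 active means viability at or below 27.92% in each of two runs, the all-compound median minus 4 SD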;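 further: 0% = 20 µM Hyamine control and 100% = vehicle cell control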); conditions: HCT116 PTEN-deleted viability, 60 h, at 10 µM, hits give low values
[6] = RAM pathway blockade in budding yeast – dse1pr::URA3 reporter, 5-FOA selection, pilot screen (AID 869;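 active means inhibition over a set limit, the all-compound mean plus 3 SD, in both replicate runs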;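 further: 0% = DMSO wells with no growth and 100% = 10 µM 1-NA-PP1 with full growth; RAM network block rescues cells from 5-FOA so hits raise OD615 growth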); conditions: S. cerevisiae dse1pr::URA3 5-FOA growth, OD615, 2 d; at 10 µM; hits give high values; strain carries analog-sensitive mutant Cbk1 kinase
[7] = RAM signaling pathway blockade in yeast – S. cerevisiae, Pdr1DBD-CYC8 efflux-inhibited sensitized strain, primary screen (AID 1298);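 further: 0% = DMSO untreated cells without growth and 100% = 10 µM 1-NA-PP1 full growth; higher means more yeast growth rescued from 5-FOA killing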; conditions: S. cerevisiae cbk1-as DSE1-URA3 strain, 5-FOA growth OD615, 2 d; at 50 µM; hits give high values

CCN1CCN(CC(O)COc2ccc(C(C)=O)cc2)CC1 (stereo not drawn)
inactive: growth inhibition [1] -5.8% | growth inhibition [2] -1.04% | viability increase [3] 0.34% | viability [4] 98.8% | viability [5] 100% | inhibition [6] 0.405% | RAM network inhibition [7] 0.31%

CCOc1ccc(N(CC(=O)NCCCOC)S(C)(=O)=O)cc1
inactive: growth inhibition [1] 4.66% | growth inhibition [2] 3.23% | viability increase [3] -2.35% | viability [4] 98.9% | viability [5] 101% | inhibition [6] 0.95% | RAM network inhibition [7] 2.73%

CCOc1ccc(N(CC(=O)NC2CCCC2)S(=O)(=O)c2c(C)noc2C)cc1
inactive: growth inhibition [1] -12.7% | growth inhibition [2] -2.85% | viability increase [3] -2.27% | viability [4] 97.4% | viability [5] 94.9% | inhibition [6] 3.61% | RAM network inhibition [7] 8.02%

COc1ccc(NC(=O)C(c2ccc(C)cc2)N(C)C(=O)c2cnccn2)cc1 (stereo not drawn)
inactive: growth inhibition [1] 1.81% | growth inhibition [2] 1.4% | viability increase [3] -1.03% | viability [4] 89.6% | viability [5] 95.6% | inhibition [6] -0.145% | RAM network inhibition [7] 0.06%

COCCN1C(=O)c2oc3ccccc3c(=O)c2C1c1ccc(OC)c(OC)c1 (stereo not drawn)
inactive: growth inhibition [1] -24% | growth inhibition [2] -16.9% | viability increase [3] -1.75% | viability [4] 107% | viability [5] 95.1% | inhibition [6] 0.865% | RAM network inhibition [7] 4.46%

COc1cc(S(=O)(=O)N2CCN(c3ccccc3)CC2)ccc1Cl
inactive: growth inhibition [1] -16.9% | growth inhibition [2] -14% | viability increase [3] -3.07% | viability [4] 95.1% | viability [5] 95.3% | inhibition [6] 0.17% | RAM network inhibition [7] 6.95%

O=C(CCCCC(=O)N1CCN(c2ccccc2)CC1)N1CCN(c2ccccc2)CC1
inactive: growth inhibition [1] -2.23% | growth inhibition [2] 8.9% | viability increase [3] 0.82% | viability [4] 94.6% | viability [5] 86% | inhibition [6] 1.74% | RAM network inhibition [7] -0.46%

Cc1cc(C)c(NC(=O)c2ccc(S(=O)(=O)N3CCOCC3)cc2)c(C)c1
inactive: growth inhibition [1] -9.41% | growth inhibition [2] -8.03% | viability increase [3] -2.1% | viability [4] 101% | viability [5] 98.1% | inhibition [6] 0.57% | RAM network inhibition [7] 0.69%

Cc1oc(-c2ccc(Cl)cc2)nc1CS(=O)CC(=O)NCCN1CCCC1 (stereo not drawn)
inactive: growth inhibition [1] -4.58% | growth inhibition [2] -1.17% | viability increase [3] -1.14% | viability [4] 91.1% | viability [5] 91.4% | inhibition [6] 1.06% | RAM network inhibition [7] 8.14%

CCn1cc(CNC(=O)c2cc(Cl)ccc2OC)c(C)n1
inactive: growth inhibition [1] -4.3% | growth inhibition [2] -0.555% | viability increase [3] -0.95% | viability [4] 91% | viability [5] 92.2% | inhibition [6] -0.445% | RAM network inhibition [7] 3.38%

Cc1c(C(=O)O)oc2ccc(S(=O)(=O)N3CCCCC3C(=O)O)cc12 (stereo not drawn)
inactive: growth inhibition [1] 4.47% | growth inhibition [2] -3.15% | viability increase [3] -0.18% | viability [4] 97.1% | viability [5] 101% | inhibition [6] 1.12% | RAM network inhibition [7] 5.52%

Cc1ccc(Oc2ccccc2)c(NC=O)c1
inactive: growth inhibition [1] -2.02% | growth inhibition [2] 11.4% | viability increase [3] -3.07% | viability [4] 96.2% | viability [5] 90.4% | inhibition [6] -0.085% | RAM network inhibition [7] 1.17%

CC(NC(=O)C1CCC1)c1ccc2c(c1)OCO2 (stereo not drawn)
inactive: growth inhibition [1] -10% | growth inhibition [2] -5.42% | viability increase [3] -2.08% | viability [4] 97.5% | viability [5] 91.7% | inhibition [6] 1.67% | RAM network inhibition [7] 0.83%

O=C1CN(C(=O)COc2ccccc2)CCN1
inactive: growth inhibition [1] -14.3% | growth inhibition [2] -15.5% | viability increase [3] -1.4% | viability [4] 99.3% | viability [5] 96.8% | inhibition [6] 1.35% | RAM network inhibition [7] -0.43%

CCOc1ccc(C2CC(c3ccc(OC)cc3)n3ncnc3N2)cc1 (stereo not drawn)
inactive: growth inhibition [1] 1.92% | growth inhibition [2] 21% | viability increase [3] 0.61% | viability [4] 104% | viability [5] 99% | inhibition [6] -0.22% | RAM network inhibition [7] 4.99%

CN(CP(=O)(O)C(O)c1ccccc1)S(C)(=O)=O (stereo not drawn)
inactive: growth inhibition [1] -4.82% | growth inhibition [2] -6.66% | viability increase [3] 0.16% | viability [4] 94.2% | viability [5] 93.4% | inhibition [6] 1.1% | RAM network inhibition [7] 1.86%

CCn1cc(C(=O)NCC2CCCO2)c2cc(OC)c(OC)cc2c1=O (stereo not drawn)
inactive: growth inhibition [1] -8.12% | growth inhibition [2] -20.1% | viability increase [3] -1.89% | viability [4] 95.4% | viability [5] 101% | inhibition [6] 0.955% | RAM network inhibition [7] 1.29%

COc1ccccc1N1CCN(c2nc(N)c(C#N)c(CC#N)c2C#N)CC1
inactive: growth inhibition [1] -1.4% | growth inhibition [2] -0.44% | viability increase [3] 2.45% | viability [4] 96.7% | viability [5] 86.3% | inhibition [6] 1.54% | RAM network inhibition [7] 3.57%

O=C(c1ccc(CS(=O)(=O)c2c(Cl)cccc2Cl)o1)N1CCN(c2ccccn2)CC1
inactive: growth inhibition [1] -4.86% | growth inhibition [2] -8.68% | viability increase [3] -3.07% | viability [4] 97.8% | viability [5] 93.1% | inhibition [6] -0.07% | RAM network inhibition [7] 3.34%

Fc1ccc(-c2nnc(-c3ccc(Cl)cc3Cl)o2)cc1
inactive: growth inhibition [1] -6.69% | growth inhibition [2] -11.2% | viability increase [3] -5.12% | viability [4] 70.6% | viability [5] 64.2% | inhibition [6] 3.06% | RAM network inhibition [7] 3.99%

CC1CCc2nn(CC(=O)NCCC3=CCCCC3)cc2C1 (stereo not drawn)
inactive: growth inhibition [1] 4.45% | growth inhibition [2] -4.16% | viability increase [3] -1.4% | viability [4] 101% | viability [5] 94.5% | inhibition [6] 0.595% | RAM network inhibition [7] 0.3%

O=C(Nc1nc2ccc(Cl)cc2s1)c1ccc(Br)o1
inactive: growth inhibition [1] -6.29% | growth inhibition [2] -6.11% | viability increase [3] -2.25% | viability [4] 82.3% | viability [5] 82.7% | inhibition [6] 2.08% | RAM network inhibition [7] 5.17%

CN(C)CCCNc1ncnc2c1cnn2-c1ccccc1
inactive: growth inhibition [1] -5.54% | growth inhibition [2] -5.82% | viability increase [3] 2.9% | viability [4] 94.3% | viability [5] 106% | inhibition [6] 0.27% | RAM network inhibition [7] -0.77%

CC(=O)SCCC(=O)N1C(C)CCCC1C(=O)O (stereo not drawn)
inactive: growth inhibition [1] -1.05% | growth inhibition [2] -7.75% | viability increase [3] -0.97% | viability [4] 95.9% | viability [5] 102% | inhibition [6] 0.62% | RAM network inhibition [7] 5.78%

Reference: PubChem BioAssay
